The test system of data set [1] is Mus musculus. The experiment in a line: Toxicity in mouse xenografted with B16F10 cells assessed as body weight at 20 mg/kg, iv measured after 25 days (reference value: 28.1 +/- 1.7 g). In kind it is organism-based, B16-F10. The conditions noted are these: in vivo, 600 h.
Data set [2] is described as follows: Antitumor activity against mouse B16F10 cells xenografted in mouse assessed as inhibition of tumor growth at 20 mg/kg, iv after 25 days. It counts as functional. Conditions: B16-F10, iv, 600 h.
In data set [3] the test system is A549. The experiment in a line: Antiproliferative activity against human A549 cells after 72 hrs by MTT assay. It counts as functional, cell-based. Conditions: A549, 72 h. An outline of the steps: (§1)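 Cells seeded at 5×10^4/well, grown 24 h at 37 °C in 5% CO₂, then exposed to compounds dissolved in DMSO at a range of concentrations for 72 h. MTT (5 mg/mL in PBS) added for 4 h, then OD read at 570 nm. IC50 taken from dose-response curves, mean ± S.D. of three independent experiments.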
On the technique in general: Tetrazolium assays rely on reduction of a dye to a coloured formazan, in cell work by metabolically active cells.

Data set [4] is described as follows: Selectivity index, ratio of IC50 for rat COX2 to IC50 for calf COX1. An outline of the steps:
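Ratio of COX-2 IC50 to COX-1 IC50. COX-2 was measured in rat peritoneal macrophages: 1.0×10^6/well in RPMI 1640 with 5% FCS, grown 24 h, COX-1 inactivated with 1 mM aspirin, COX-2 induced with LPS 1 µg/mL for 6 h, compound added for 30 min, then arachidonic acid 10 µM for 20 min, PGE2 read by EIA. COX-1 was measured in calf aortic endothelial cells by 6-keto-PGF1α radioimmunoassay.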

Data set [5] has as its target T1, Prostaglandin G/H synthase 2 (Rattus norvegicus, UniProt P35355).
T1 sequence (P35355 whole entry): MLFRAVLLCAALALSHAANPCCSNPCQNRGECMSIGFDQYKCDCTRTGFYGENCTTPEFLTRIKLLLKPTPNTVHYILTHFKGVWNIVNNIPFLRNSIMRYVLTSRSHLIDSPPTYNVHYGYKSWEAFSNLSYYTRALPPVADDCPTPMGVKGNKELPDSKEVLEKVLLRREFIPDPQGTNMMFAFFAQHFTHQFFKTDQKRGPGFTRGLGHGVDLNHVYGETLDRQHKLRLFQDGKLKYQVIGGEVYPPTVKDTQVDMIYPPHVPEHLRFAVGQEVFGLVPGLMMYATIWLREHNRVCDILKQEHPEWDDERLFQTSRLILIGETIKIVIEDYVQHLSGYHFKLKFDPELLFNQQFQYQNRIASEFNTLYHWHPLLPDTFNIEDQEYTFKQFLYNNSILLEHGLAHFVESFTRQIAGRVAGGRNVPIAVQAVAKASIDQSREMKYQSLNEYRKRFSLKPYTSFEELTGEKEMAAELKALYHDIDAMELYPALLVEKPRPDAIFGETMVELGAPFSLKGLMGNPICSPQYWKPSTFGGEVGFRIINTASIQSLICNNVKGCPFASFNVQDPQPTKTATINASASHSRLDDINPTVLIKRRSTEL
Briefly: Inhibition of COX2 in rat abdominal macrophages assessed as PGE2 production pretreated for 30 mins followed by addition of 10 uM arachidonic acid as substrate for 20 mins by EIA.

Data set [6] can be described thus: Antiproliferative activity against mouse B16F10 cells after 72 hrs by MTT assay. It counts as functional, cell-based. Conditions: B16-F10, 72 h. An outline of the steps:
as §1

Data set [7] concerns the target T2, Prostaglandin G/H synthase 1 (Bos taurus, UniProt O62664).
T2 sequence (O62664 whole entry): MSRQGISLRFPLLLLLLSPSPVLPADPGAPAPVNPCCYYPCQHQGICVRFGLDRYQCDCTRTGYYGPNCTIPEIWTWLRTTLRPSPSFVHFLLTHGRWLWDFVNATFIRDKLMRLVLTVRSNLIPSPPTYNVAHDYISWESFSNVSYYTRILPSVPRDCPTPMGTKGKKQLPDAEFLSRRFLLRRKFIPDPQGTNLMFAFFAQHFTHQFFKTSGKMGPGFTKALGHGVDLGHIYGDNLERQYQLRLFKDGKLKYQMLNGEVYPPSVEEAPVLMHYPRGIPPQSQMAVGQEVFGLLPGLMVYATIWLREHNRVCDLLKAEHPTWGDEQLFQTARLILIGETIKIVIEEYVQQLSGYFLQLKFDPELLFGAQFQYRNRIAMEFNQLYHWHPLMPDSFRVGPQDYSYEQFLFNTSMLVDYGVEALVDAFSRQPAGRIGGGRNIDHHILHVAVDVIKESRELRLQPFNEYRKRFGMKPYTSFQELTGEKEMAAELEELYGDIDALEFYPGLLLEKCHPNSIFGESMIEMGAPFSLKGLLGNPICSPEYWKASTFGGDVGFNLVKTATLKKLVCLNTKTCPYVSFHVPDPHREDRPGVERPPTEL
The experiment in a line: Inhibition of COX1 in calf endotheliocyte assessed as 6keto-PGF1alpha production pretreated for 20 mins followed by addition of 10 uM arachidonic acid as substrate for 20 mins by radioimmuno assay. An outline of the steps: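 Endothelial cells from neonatal calf thoracic aorta plated at 1.0×10^6 in DMEM with 10% FBS and grown 24 h at 37 °C in 5% CO₂. Compound or DMSO added for 20 min, then arachidonic acid (10 μM) for another 20 min. 6-keto-PGF1α in the medium quantified by radioimmunoassay. IC50 is the mean of four determinations.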

Data set [8] in a line: Antiproliferative activity against human Caco2 cells after 72 hrs by MTT assay. In kind it is functional, cell-based. Conditions: Caco-2, 72 h. The procedure, abridged: as §1
Data set [9] is described as follows: Antiproliferative activity against human PC3 cells after 72 hrs by MTT assay. In kind it is functional, cell-based. The conditions noted are these: PC-3, 72 h. The procedure, abridged:
as §1

For data set [10], the target named is T3, Polyunsaturated fatty acid 5-lipoxygenase (Rattus norvegicus, UniProt P12527).
T3 sequence (P12527 whole entry): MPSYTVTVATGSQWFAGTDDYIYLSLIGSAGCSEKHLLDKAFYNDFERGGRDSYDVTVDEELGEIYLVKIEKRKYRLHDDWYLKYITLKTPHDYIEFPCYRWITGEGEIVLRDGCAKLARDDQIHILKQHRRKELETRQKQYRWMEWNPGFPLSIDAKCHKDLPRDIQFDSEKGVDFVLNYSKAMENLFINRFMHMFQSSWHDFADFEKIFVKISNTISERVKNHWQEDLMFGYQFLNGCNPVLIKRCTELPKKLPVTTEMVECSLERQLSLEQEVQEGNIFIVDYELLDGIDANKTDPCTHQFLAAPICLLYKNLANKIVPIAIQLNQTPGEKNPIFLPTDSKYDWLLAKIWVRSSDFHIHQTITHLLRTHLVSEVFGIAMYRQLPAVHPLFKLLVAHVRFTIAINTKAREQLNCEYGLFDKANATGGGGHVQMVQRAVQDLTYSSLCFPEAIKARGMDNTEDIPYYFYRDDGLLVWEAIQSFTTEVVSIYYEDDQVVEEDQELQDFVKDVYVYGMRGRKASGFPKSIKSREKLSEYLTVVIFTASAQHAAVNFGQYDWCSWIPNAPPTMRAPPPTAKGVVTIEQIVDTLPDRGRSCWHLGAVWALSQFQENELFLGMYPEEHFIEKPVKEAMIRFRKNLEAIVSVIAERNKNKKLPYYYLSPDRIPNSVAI
The experiment in a line: Inhibition of 5-LOX in Sprague-Dawley rat leukocytes assessed as A23187 stimulated LTB4 production pretreated for 30 mins followed by addition of A23187 for 30 mins by EIA. It counts as cell-based. The procedure, abridged:
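Rat peritoneal leukocytes collected from Sprague-Dawley rats primed i.p. with 0.2% glycogen (20 mL/kg). Cells in Hanks solution plated at 1.0×10^6/well and held 10 min at 37 °C. Pretreated 30 min with L-cysteine (10 mM), indomethacin (1 mg/L) and compound or DMSO. A23187 added for 30 min. LTB4 in the clarified supernatant measured by EIA; % inhibition from OD; IC50 by Bliss method.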

The test system of data set [11] is Mus musculus. The experiment in a line: Toxicity in mouse xenografted with B16F10 cells assessed as body weight at 40 mg/kg, iv measured after 25 days (reference value: 28.1 +/- 1.7 g). In kind it is organism-based, B16-F10. Conditions: in vivo, 600 h. The procedure, abridged:
(§2)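 B16-F10 cells implanted subcutaneously in the right oxter of ICR mice weighing 18-22 g. After 7 days, animals weighed and randomized into groups of 10. Dosed intravenously with vehicle (saline with 1% DMSO/2% poloxamer, 0.4 ml/mouse), 40 mg/kg test agent, or 5-FU 20 mg/kg. Killed on day 25 after implantation. Tumors excised and weighed; inhibition = (1 − treated/vehicle mean tumor weight)×100; body weights recorded at start and end.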

The nature of data set [12]: Antitumor activity against mouse B16F10 cells xenografted in mouse assessed as inhibition of tumor growth at 40 mg/kg, iv after 25 days. The conditions noted are these: B16-F10, iv, 600 h. It counts as functional. The procedure, abridged:
as §2

The target in data set [13] is T4, Prostaglandin G/H synthase 2 (Homo sapiens, UniProt P35354).
T4 sequence (P35354 whole entry): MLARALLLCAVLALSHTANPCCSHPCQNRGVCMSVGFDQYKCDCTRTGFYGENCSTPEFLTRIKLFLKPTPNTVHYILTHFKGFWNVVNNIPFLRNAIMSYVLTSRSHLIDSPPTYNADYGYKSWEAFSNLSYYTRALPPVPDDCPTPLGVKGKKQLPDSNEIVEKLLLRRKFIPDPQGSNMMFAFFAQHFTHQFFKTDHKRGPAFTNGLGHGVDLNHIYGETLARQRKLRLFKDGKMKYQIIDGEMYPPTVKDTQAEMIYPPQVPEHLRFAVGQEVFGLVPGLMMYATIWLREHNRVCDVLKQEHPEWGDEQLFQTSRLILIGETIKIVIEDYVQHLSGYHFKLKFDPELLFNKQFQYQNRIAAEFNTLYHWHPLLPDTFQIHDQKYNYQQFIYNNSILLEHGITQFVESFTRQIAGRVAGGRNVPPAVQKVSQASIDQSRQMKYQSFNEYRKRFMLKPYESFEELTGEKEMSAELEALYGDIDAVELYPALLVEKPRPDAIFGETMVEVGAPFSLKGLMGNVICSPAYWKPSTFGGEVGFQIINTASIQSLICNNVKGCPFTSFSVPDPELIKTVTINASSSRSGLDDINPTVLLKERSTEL
Briefly: Inhibition of COX-2 (unknown origin).

Turning to `O=c1[nH]cc(F)c(=O)[nH]1` [FLUOROURACIL], in [1], the Activity is 26 g. In [2], the inhibition in vivo – broadly, the percentage by which the read-out fell short of the control – at 20 mg/kg was found to be 68.2%.
On to `CS(=O)(=O)c1ccc(-c2nc(SCCCNC(=O)/C=C/c3ccc(O)c(O)c3)nn2-c2ccc(F)cc2)cc1`, for which the half-inhibitory concentration (IC50) (commonly the concentration needed to halve the response being measured) came to 22.1 µM in [3]; 0.12 µM in data set [5]; 18.7 µM in data set [6]; 13.2 µM in data set [7]; 20.9 µM in [8]; 23.1 µM in data set [9]. The 50% inhibitory concentration (IC50) in [10] is 0.71 µM. In data set [4], the Ratio IC50 was found to be 0.009.
In the case of `COc1cc(/C=C/C(=O)OCCSc2nc(-c3ccc(S(C)(=O)=O)cc3)n(-c3ccc(C(F)(F)F)cc3)n2)ccc1O`, the Activity in [11] is given as 26.3 g. Further, the IC50 in data set [3] was 6.78 µM; in data set [5] it was 0.21 µM; in data set [6] it was 8.65 µM; in data set [7], 20.5 µM; in data set [8] it was 9.05 µM; in [9] it was 7.46 µM. In data set [10], the half-inhibitory concentration (IC50) amounted to 0.81 µM. Moreover, the Ratio IC50 in [4] amounted to 0.01. For the same molecule, the inhibition in vivo at 40 mg/kg in [12] came out at 58.9%.
In the case of `CSc1nc(-c2ccc(S(N)(=O)=O)cc2)n(-c2ccc(Cl)cc2)n1`, the IC50 in data set [3] came to 29.5 µM; in data set [6], 32.3 µM; in data set [8] it was 41.2 µM; in [9] it was 37.5 µM; in data set [13], 0.37 µM.
For the molecule `COc1cc(/C=C/C(=O)OCCSc2nc(-c3ccc(S(C)(=O)=O)cc3)n(-c3ccc(F)cc3)n2)ccc1OC(C)=O`, the IC50 in data set [3] came out at 9.61 µM; in data set [5], 0.24 µM; in data set [6], 11.2 µM; in data set [8] it was 10.8 µM; in data set [9], 12.8 µM; in [10], 0.92 µM.
For `CC(=O)Oc1ccc(/C=C/C(=O)NCCSc2nc(-c3ccc(S(N)(=O)=O)cc3)n(-c3ccc(Br)cc3)n2)cc1OC(C)=O`, the IC50 in data set [3] stood at 18.7 µM; in data set [5], 0.18 µM; in [6], 15.2 µM; in data set [8] it was 16.7 µM; in data set [9] it was 17 µM; in [10] it was 0.99 µM.
Turning to `CS(=O)(=O)c1ccc(-c2nc(SCCCOC(=O)/C=C/c3ccccc3)nn2-c2ccc(Br)cc2)cc1`, the IC50 in data set [3] is 22.3 µM; in [5], 0.42 µM; in data set [6], 19.4 µM; in [7] it was 45.7 µM; in data set [8], 24.6 µM; in data set [9] it was 21.9 µM. Besides, in [10], the IC50 worked out at 1.3 µM. The Ratio IC50 in data set [4] was found to be 0.009.

For the origin of these results see ChEMBL document CHEMBL3745688, “Discovery of novel hybrids of diaryl-1,2,4-triazoles and caffeic acid as dual inhibitors of cyclooxygenase-2 and 5-lipoxygenase for cancer therapy” (Eur J Med Chem, 2016).
